Experimental data taken from ChEMBL document CHEMBL1795306, “Acyl derivatives of p-aminosulfonamides and dapsone as new inhibitors of the arginine methyltransferase hPRMT1” (Bioorg Med Chem, 2011).
Active and inactive are the calls of the source. The calls are words filed in the database; no cut-off is given here.

Key:
[1] = target: T1, Protein arginine N-methyltransferase 1 (Homo sapiens, UniProt Q99873); test: Inhibition of human recombinant PRMT1-mediated arginine methylation at 50 uM using nonhistone protein Npl3 substrate by ELISA
Target sequence in this assay (Q99873 whole entry, looked up): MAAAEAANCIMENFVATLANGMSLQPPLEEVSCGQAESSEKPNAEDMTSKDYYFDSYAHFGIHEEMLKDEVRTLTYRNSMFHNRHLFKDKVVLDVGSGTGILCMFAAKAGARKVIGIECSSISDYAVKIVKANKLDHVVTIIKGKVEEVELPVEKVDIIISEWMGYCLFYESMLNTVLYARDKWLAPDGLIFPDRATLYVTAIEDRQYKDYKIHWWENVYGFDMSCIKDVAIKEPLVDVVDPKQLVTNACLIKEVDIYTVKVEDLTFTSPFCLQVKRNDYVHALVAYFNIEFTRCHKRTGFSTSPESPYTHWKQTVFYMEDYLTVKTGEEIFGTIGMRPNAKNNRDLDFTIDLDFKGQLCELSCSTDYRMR

[2] = target: T1, Protein arginine N-methyltransferase 1; test: Inhibition of human recombinant PRMT1-mediated arginine methylation at 10 uM using nonhistone protein Npl3 substrate by ELISA
Target sequence in this assay (Q99873 whole entry, looked up): as above

[3] = target: T2, Histone-lysine N-methyltransferase SETD7 (Homo sapiens) (UniProt Q8WTS6); test: Inhibition of methyl transferase activity of SET7/9 at 50 uM using biotinylated histone H3(1-21) substrate by In-vitro time resolved fluorescence immunosorbent methyltransferase assay
T2 sequence (whole entry): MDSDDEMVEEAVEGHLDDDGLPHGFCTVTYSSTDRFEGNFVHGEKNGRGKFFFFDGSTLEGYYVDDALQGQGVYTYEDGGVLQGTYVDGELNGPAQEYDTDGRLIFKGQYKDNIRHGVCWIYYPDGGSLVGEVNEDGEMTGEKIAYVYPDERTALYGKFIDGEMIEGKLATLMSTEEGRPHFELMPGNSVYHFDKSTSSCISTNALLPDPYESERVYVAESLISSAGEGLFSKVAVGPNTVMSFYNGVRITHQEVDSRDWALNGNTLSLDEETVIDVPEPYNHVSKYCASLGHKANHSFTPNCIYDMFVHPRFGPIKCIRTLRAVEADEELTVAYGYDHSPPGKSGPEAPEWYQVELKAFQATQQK
Procedure, shortened: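 Biotinylated human histone H3 peptide (aa 1-21, 20 pmol/well) bound to streptavidin plates. Recombinant human GST-Set7/9 preincubated with inhibitor (DMSO) 10 min at 30 °C, then transferred to wells; reaction started with SAM. Methylation detected with rabbit anti-methyl H3K4 antibody and europium-labelled anti-rabbit IgG, read by time-resolved fluorescence (340/615 nm) after enhancement solution.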

[4] = target: T1, Protein arginine N-methyltransferase 1; test: Inhibition of human recombinant PRMT1-mediated arginine methylation using nonhistone protein Npl3 substrate by ELISA
Target sequence in this assay (Q99873 whole entry): as the sequence (Q99873 whole entry, looked up) above

[5] = target: T3, Histone-arginine methyltransferase CARM1 (Mus musculus) (UniProt Q9WVG6); test: Inhibition of mouse FLAG-tagged CARM1-mediated arginine methylation using histone H3(1-31) and [14C]-SAM at 0.01 to 2 mM
T3 sequence (whole entry): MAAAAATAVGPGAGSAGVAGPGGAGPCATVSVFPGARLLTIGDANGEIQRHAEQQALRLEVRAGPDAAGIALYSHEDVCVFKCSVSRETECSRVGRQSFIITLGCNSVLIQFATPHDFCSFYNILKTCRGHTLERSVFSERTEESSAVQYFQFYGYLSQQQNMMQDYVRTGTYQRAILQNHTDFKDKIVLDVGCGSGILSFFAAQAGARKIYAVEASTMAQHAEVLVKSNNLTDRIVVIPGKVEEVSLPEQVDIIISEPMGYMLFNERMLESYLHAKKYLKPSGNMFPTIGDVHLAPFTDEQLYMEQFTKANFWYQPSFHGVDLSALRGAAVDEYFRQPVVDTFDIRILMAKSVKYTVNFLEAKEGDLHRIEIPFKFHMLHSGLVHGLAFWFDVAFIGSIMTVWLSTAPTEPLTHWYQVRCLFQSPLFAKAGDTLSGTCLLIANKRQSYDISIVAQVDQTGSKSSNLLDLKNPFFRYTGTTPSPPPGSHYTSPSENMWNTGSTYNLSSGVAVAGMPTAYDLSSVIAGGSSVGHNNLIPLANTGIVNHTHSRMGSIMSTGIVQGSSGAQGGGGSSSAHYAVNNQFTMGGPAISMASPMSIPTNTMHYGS
Procedure, shortened: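 Flag-CARM1 (mouse, baculovirus-expressed, 250 nM) with 20 μM recombinant histone H3 and 10 μg/mL BSA in 50 mM Tris-HCl, 0.2 M NaCl, 0.5 mM DTT, pH 8.0, preincubated with inhibitor (0.01–2 mM) 30 min at room temperature, centrifuged; started with 10 μM ¹⁴C-SAM, 15 min at 25 °C. SDS-PAGE, phosphorimager quantitation of H3 radioactivity.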

LNCaP [6] = test: Inhibition of androgen dependent transcription in human LNCAP cells assessed as blockade of R1881-induced transcription at 25 uM by androgen derived MMTV-luciferase reporter gene assay; assay type: functional, cell-based
Procedure, shortened: (§1)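 LNCaP cells (2×10^5) grown in RPMI1640/10% FCS, switched to phenol-red-free RPMI1640 with 10% double-stripped FCS, transfected with 500 ng MMTV-Luc (androgen-driven) or TK-Luc (androgen-independent) reporter per well. Six hours later inhibitor or DMSO added, then overnight with or without 10^-10 M R1881; luciferase read. Three experiments in duplicate, mean + SD (n = 6).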

[7] = Growth inhibition of human MCF7a cells by MTS assay; assay type: functional
LNCaP [8] = test: Inhibition of androgen dependent IGF1-R gene transcription in human LNCAP cells by RT-PCR preincubated for 10 mins before 1 nM synthetic androgen R1881 addition; assay type: functional, cell-based
Procedure, shortened: (§2)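 LNCaP cells washed with PBS, starved 24 h in phenol-red-free RPMI1640 with 0.5% double-stripped FCS, then treated with inhibitor or DMSO vehicle; 10 min later stimulated overnight with or without 10⁻⁹ M R1881. DNase I-treated Trizol RNA reverse transcribed; target mRNA quantified by SYBR green I quantitative PCR with ROX passive reference.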

LNCaP [9] = test: Inhibition of androgen dependent CXCR4 gene transcription in human LNCAP cells by RT-PCR preincubated for 10 mins before 1 nM synthetic androgen R1881 addition; assay type: functional, cell-based; procedure, shortened: as §2
LNCaP [10] = test: Growth inhibition of human LNCAP cells by MTS assay; assay type: functional
LNCaP [11] = test: Inhibition of androgen dependent PER1 gene transcription in human LNCAP cells by RT-PCR preincubated for 10 mins before 1 nM synthetic androgen R1881 addition; assay type: functional, cell-based; procedure, shortened: as §2
LNCaP [12] = test: Inhibition of androgen dependent […] gene transcription in human LNCAP cells by RT-PCR preincubated for 10 mins before 1 nM synthetic androgen R1881 addition; assay type: functional, cell-based; procedure, shortened: as §2
LNCaP [13] = test: Inhibition of androgen dependent NKX3.1 gene transcription in human LNCAP cells by RT-PCR preincubated for 10 mins before 1 nM synthetic androgen R1881 addition; assay type: functional, cell-based; procedure, shortened: as §2
LNCaP [14] = test: Inhibition of androgen dependent GREB1 gene transcription in human LNCAP cells by RT-PCR preincubated for 10 mins before 1 nM synthetic androgen R1881 addition; assay type: functional, cell-based; procedure, shortened: as §2
LNCaP [15] = test: Inhibition of androgen dependent TMPRSS2 gene transcription in human LNCAP cells by RT-PCR preincubated for 10 mins before 1 nM synthetic androgen R1881 addition; assay type: functional, cell-based; procedure, shortened: as §2
LNCaP [16] = test: Inhibition of androgen-independent GAPDH gene transcription in human LNCAP cells by RT-PCR preincubated for 10 mins before 1 nM synthetic androgen R1881 addition; assay type: functional, cell-based; procedure, shortened: as §2
LNCaP [17] = test: Inhibition of thymidine kinase promoter dependent transcription in human LNCAP cells at 10 uM by androgen-nondependent thymidine kinase-luciferase reporter gene assay; assay type: functional, cell-based; procedure, shortened: as §1
LNCaP [18] = test: Inhibition of androgen dependent MAF gene transcription in human LNCAP cells by RT-PCR preincubated for 10 mins before 1 nM synthetic androgen R1881 addition; assay type: functional, cell-based; procedure, shortened: as §2
LNCaP [19] = test: Inhibition of androgen dependent FKBP5 gene transcription in human LNCAP cells by RT-PCR preincubated for 10 mins before 1 nM synthetic androgen R1881 addition; assay type: functional, cell-based; procedure, shortened: as §2
LNCaP [20] = test: Inhibition of thymidine kinase promoter dependent transcription in human LNCAP cells at 1 uM by androgen-nondependent thymidine kinase-luciferase reporter gene assay; assay type: functional, cell-based; procedure, shortened: as §1
LNCaP [21] = test: Inhibition of androgen dependent ELK4 gene transcription in human LNCAP cells by RT-PCR preincubated for 10 mins before 1 nM synthetic androgen R1881 addition; assay type: functional, cell-based; procedure, shortened: as §2
LNCaP [22] = test: Inhibition of androgen dependent MAK gene transcription in human LNCAP cells by RT-PCR preincubated for 10 mins before 1 nM synthetic androgen R1881 addition; assay type: functional, cell-based; procedure, shortened: as §2
LNCaP [23] = test: Inhibition of androgen dependent transcription in human LNCAP cells assessed as blockade of R1881-induced transcription at 1 to 25 uM by androgen derived MMTV-luciferase reporter gene assay; assay type: functional, cell-based; procedure, shortened: as §1

Row | SMILES | inhibition [1] | inhibition [2] | also measured
1 | COc1ccc(CNS(=O)(=O)c2ccc(N)cc2)cc1 | 19% | 12% | –
2 | Nc1ccc(S(=O)(=O)NCc2ccccn2)cc1 | – | – | IC50 [4]: 70.7 µM; inhibition [3]: 14%
3 | O=S(=O)(NCCc1ccccc1)c1ccc(Cl)cc1 | < 5% | – | –
4 | Nc1ccc(S(=O)(=O)NCCc2ccc(O)cc2)cc1 | 37% | 30% | –
5 | Nc1ccc(C(=O)NCc2ccccc2)cc1 | 47% | – | –
6 | CC(NC(=O)c1ccc(N)cc1)c1ccccc1 (configuration not stated) | 34% | – | –
7 | CC(NS(=O)(=O)c1ccc(N)cc1)c1ccccc1 (configuration not stated) | 40% | 28% | –
8 | Nc1ccc(C(=O)Nc2ccc(S(=O)(=O)NCCc3ccccc3)cc2)cc1 | 40% | 40% | –
9 | O=S(=O)(NCCc1ccccc1)c1ccc(NS(=O)(=O)c2ccc(Cl)cc2)cc1 | – | – | IC50 [4]: 5 µM; inhibition [5]: inactive; inhibition [3]: 58%
10 | Nc1ccc(S(=O)(=O)NCc2ccc(Cl)cc2)cc1 | < 5% | – | –
11 | O=C(Cc1ccccc1)Nc1ccc(S(=O)(=O)c2ccc(NC(=O)Cc3ccccc3)cc2)cc1 | – | – | inhibition [3]: 31%
12 | O=C(Nc1ccc(S(=O)(=O)NCCc2ccccc2)cc1)c1ccc(Br)cc1 | 41% | 23% | –
13 | Nc1ccc(S(=O)(=O)NCc2ccccc2)cc1 | 28% | 22% | –
14 | O=C(Nc1ccc(S(=O)(=O)NCCc2ccccc2)cc1)c1ccc(Cl)c(Cl)c1 | – | – | inhibition (LNCaP [6]): Active; GI50 [7]: 52.2 µM; inhibition [3]: 37%
15 | Nc1ccc(S(=O)(=O)NCCc2ccc(Cl)cc2)cc1 | < 5% | – | –
16 | O=C(CCl)Nc1ccc(S(=O)(=O)c2ccc(NC(=O)CCl)cc2)cc1 | – | – | inhibition (LNCaP [8]): Active; IC50 [4]: 1.5 µM; inhibition (LNCaP [9]): Active; GI50 (LNCaP [10]): 4.49 µM; inhibition (LNCaP [11]): Active; inhibition (LNCaP [12]): Active; inhibition (LNCaP [13]): Active; GI50 [7]: 1.97 µM; inhibition (LNCaP [14]): Active; inhibition (LNCaP [15]): Active; inhibition (LNCaP [16]): inactive; inhibition (LNCaP [17]): inactive; inhibition [5]: inactive; inhibition (LNCaP [18]): Active; inhibition (LNCaP [19]): Active; inhibition [3]: < 5%; inhibition (LNCaP [20]): inactive; inhibition (LNCaP [21]): Active; inhibition (LNCaP [22]): Active; inhibition (LNCaP [23]): Active
17 | O=C(Nc1ccc(S(=O)(=O)NCCc2ccccc2)cc1)c1ccc(-c2ccccc2)cc1 | 42% | 39% | –

Now from value to molecule, other results behind:

Row | inhibition [1] | inhibition [2] | SMILES | also measured
18 | 41.2% | 35.3% | Nc1ccc(S(=O)(=O)c2ccc(NC(=O)Cc3ccccc3)cc2)cc1 | inhibition [3]: < 5%
19 | 70.6% | 23.5% | CCC(=O)Nc1ccc(S(=O)(=O)c2ccc(N)cc2)cc1 | –
20 | 44.1% | 14.7% | CCCC(=O)Nc1ccc(S(=O)(=O)c2ccc(NC(=O)CCC)cc2)cc1 | –
21 | 10% | < 5% | O=C(Cc1ccccc1)Nc1ccc(S(=O)(=O)NCCc2ccccc2)cc1 | –
22 | 20% | 15% | O=C(Nc1ccc(S(=O)(=O)NCCc2ccccc2)cc1)c1ccccc1 | –
23 | < 5% | – | CCC(=O)Nc1ccc(S(=O)(=O)c2ccc(NC(=O)CC)cc2)cc1 | –
24 | 13.6% | < 5% | Nc1ccc(S(=O)(=O)c2ccc(NC(=O)NCc3ccccc3)cc2)cc1 | –
